Results collected from several papers.

SMILES	target or system	assay	setting	measurement	value
CCCCOc1ccc(-c2cnc3c(n2)CCCC3)cc1	Haemonchus contortus	parasite motility	48 h, larva	IC50	6.9 µM
Cc1cc(Nc2ncc(Cl)c(Nc3ccccc3S(=O)(=O)C(C)C)n2)c(OC(C)C)cc1C1CCNCC1	NCI-H2228	cell growth or viability, MTT	5 µg/mL, 72 h	inhibition	93.5%
O=c1[nH]c(NCc2ccc(Cl)c(Cl)c2)nc2ncn(CCN3CCOCC3)c12	Eggerthella lenta	microbial growth, agar dilution	48 h	MIC	> 32 µg/mL
Cc1ccc(C(CS(=O)(=O)c2ccccc2)=NNc2nc(-c3ccc(OCCCCOc4ccc(-c5csc(NN=C(CS(=O)(=O)c6ccccc6)c6ccc(C)cc6)n5)cc4)cc3)cs2)cc1	SK-MEL-23	cell growth or viability, MTT	100 µM, 48 h	viability	37.2%
CCCCOc1cccc(-c2cnc3c(n2)CCCC3)c1	Haemonchus contortus	parasite motility	72 h, larva	IC50	17.7 µM
CCc1cc(Nc2cc(=O)n(CCCCO)c(=O)[nH]2)ccc1C	Eggerthella lenta	microbial growth, agar dilution	48 h	MIC	> 32 µg/mL
Cc1ccc(C(CS(=O)(=O)c2ccccc2)=NNC2=NC(=O)C(=NNc3ccccc3)S2)cc1	SK-MEL-23	cell growth or viability, MTT	6.3 µM, 48 h	viability	36.3%
O=C(Nc1ccccc1-c1ccc(F)c(F)c1)c1nccnc1C(F)(F)F	Penicillium digitatum	microbial growth	–	EC50	> 100 µg/mL
CCCCCc1ccc(-c2cnc3c(n2)CCCC3)cc1	Haemonchus contortus	parasite motility	72 h, larva	IC50	14.4 µM
C[C@@H](Oc1cc(-c2cnn(C3CCNCC3)c2)cnc1N)c1c(Cl)ccc(F)c1Cl	NCI-H2228	cell growth or viability, MTT	0.04 µg/mL, 72 h	inhibition	45.9%
CCCCc1cccc(-c2cnc3c(n2)CCCC3)c1	Haemonchus contortus	parasite motility	24 h, larva	IC50	32.4 µM
Cc1ccc(C(CS(=O)(=O)c2ccccc2)=NN=C2N=C(c3ccc(Br)cc3)CS2)cc1	SK-MEL-23	cell growth or viability, MTT	25 µM, 48 h	viability	54.9%
